Source: ChEMBL document CHEMBL1165965, “Synthesis and structure-activity relationships of 1,2,3,4-tetrahydropyrido[2,3-b]pyrazines as potent and selective inhibitors of the anaplastic lymphoma kinase” (Bioorg Med Chem, 2010)

Tests used:
[1] = molecular target: Mitogen-activated protein kinase kinase kinase 10 (Homo sapiens) (UniProt Q02779); assay: Inhibition of MLK2 at 1 uM
How it was run: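 Kinase-panel screen using KINOMEscan technology, with 250–400 kinases per panel. Each compound was tested at a single concentration, and inhibition of each kinase was recorded. Selectivity was summarised as S(90), the fraction of kinases inhibited by more than 90%.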

[2] = molecular target: Serine/threonine-protein kinase 38 (Homo sapiens) (UniProt Q15208); assay: Inhibition of NDR1 at 1 uM
[3] = molecular target: Cyclin-dependent kinase 14 (Homo sapiens) (UniProt O94921); assay: Inhibition of PFTK1 at 1 uM
[4] = molecular target: Phosphatidylinositol 4,5-bisphosphate 3-kinase catalytic subunit alpha isoform (Homo sapiens) (UniProt P42336); assay: Inhibition of PIK3CA at 1 uM
[5] = molecular target: T1, Serine/threonine-protein kinase D1 (Homo sapiens) (UniProt Q15139); assay: Inhibition of PRKD1 at 1 uM
T1 sequence (whole entry): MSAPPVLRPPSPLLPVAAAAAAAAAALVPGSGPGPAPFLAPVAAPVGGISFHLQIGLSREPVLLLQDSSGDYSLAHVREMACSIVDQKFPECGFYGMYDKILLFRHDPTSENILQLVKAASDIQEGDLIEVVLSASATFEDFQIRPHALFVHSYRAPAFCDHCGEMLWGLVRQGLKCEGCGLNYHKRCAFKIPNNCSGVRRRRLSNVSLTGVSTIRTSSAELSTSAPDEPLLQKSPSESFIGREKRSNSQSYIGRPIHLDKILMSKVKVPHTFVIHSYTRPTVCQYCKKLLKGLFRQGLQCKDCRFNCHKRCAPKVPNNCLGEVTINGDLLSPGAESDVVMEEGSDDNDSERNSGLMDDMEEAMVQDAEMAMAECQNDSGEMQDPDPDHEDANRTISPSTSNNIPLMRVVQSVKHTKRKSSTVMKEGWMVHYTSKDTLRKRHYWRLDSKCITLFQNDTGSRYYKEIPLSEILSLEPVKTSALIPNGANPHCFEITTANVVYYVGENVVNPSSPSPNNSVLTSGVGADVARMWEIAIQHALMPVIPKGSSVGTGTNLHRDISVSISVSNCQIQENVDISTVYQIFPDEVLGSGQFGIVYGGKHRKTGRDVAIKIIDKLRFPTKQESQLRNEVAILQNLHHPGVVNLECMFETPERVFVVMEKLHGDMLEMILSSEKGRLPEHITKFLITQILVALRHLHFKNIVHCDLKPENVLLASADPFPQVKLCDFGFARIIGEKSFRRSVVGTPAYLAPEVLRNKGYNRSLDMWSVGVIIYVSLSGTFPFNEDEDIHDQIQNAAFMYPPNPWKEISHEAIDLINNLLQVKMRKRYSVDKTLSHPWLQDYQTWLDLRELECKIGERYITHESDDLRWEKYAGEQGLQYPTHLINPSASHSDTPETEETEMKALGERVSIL

[6] = molecular target: T2, Atypical kinase COQ8B, mitochondrial (Homo sapiens) (UniProt Q96D53); assay: Inhibition of ADCK4 at 1 uM
T2 sequence (whole entry): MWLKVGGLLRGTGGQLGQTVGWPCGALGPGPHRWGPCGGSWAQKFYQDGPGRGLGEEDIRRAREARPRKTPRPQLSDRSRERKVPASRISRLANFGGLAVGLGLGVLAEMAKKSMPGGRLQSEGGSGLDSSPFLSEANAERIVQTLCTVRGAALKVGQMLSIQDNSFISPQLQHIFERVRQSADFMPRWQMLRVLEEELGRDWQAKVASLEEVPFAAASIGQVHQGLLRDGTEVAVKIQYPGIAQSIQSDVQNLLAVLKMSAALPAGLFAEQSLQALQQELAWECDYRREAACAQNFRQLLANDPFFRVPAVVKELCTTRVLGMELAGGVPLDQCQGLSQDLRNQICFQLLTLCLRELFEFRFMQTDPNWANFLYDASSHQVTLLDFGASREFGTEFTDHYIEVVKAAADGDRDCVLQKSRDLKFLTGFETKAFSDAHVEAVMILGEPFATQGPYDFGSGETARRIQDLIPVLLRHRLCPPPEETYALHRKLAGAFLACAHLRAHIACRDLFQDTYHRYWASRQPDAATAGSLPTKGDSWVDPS
How it was run: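 Ambit KINOMEscan screen at a single concentration across a 250–400 kinase panel, recorded as percent inhibition. Selectivity was expressed as S(90), the fraction of kinases inhibited >90%.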

[7] = molecular target: T3, Ankyrin repeat and protein kinase domain-containing protein 1 (Homo sapiens) (UniProt Q8NFD2); assay: Inhibition of ANKK1 at 1 uM
T3 sequence (whole entry): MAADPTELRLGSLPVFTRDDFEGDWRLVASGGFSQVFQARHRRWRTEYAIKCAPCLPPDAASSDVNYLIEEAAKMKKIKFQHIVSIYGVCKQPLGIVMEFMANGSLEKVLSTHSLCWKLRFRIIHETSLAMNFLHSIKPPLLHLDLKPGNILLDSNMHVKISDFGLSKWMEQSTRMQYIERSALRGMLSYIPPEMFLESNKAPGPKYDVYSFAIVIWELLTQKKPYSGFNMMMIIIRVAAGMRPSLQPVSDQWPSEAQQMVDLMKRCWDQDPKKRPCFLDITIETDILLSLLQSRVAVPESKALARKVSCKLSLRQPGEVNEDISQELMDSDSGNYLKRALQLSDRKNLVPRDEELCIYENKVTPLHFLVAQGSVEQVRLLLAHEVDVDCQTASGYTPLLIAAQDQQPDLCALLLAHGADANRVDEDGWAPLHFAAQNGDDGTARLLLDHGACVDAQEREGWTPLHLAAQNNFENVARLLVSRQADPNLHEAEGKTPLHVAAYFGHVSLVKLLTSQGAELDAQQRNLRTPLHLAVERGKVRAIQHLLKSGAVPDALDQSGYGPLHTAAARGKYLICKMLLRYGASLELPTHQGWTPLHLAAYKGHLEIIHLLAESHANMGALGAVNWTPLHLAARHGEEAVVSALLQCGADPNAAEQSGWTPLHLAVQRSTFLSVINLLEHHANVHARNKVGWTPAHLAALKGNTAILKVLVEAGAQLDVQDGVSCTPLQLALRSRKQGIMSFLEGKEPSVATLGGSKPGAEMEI

[8] = molecular target: Casein kinase I isoform gamma-2 (Homo sapiens) (UniProt P78368); assay: Inhibition of CSNK1G2 at 1 uM
How it was run: (§1)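 Single-concentration screen using Ambit Bioscience KINOMEscan technology across a panel of 250–400 kinases. Per-kinase inhibition from this screen was summarized as S(90), the fraction of kinases inhibited by more than 90%.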

[9] = molecular target: Death-associated protein kinase 2 (Homo sapiens) (UniProt Q9UIK4); assay: Inhibition of DAPK2 at 1 uM; how it was run: as §1
Chain of Death-associated protein kinase 2 (Homo sapiens) (Q9UIK4 whole entry, looked up): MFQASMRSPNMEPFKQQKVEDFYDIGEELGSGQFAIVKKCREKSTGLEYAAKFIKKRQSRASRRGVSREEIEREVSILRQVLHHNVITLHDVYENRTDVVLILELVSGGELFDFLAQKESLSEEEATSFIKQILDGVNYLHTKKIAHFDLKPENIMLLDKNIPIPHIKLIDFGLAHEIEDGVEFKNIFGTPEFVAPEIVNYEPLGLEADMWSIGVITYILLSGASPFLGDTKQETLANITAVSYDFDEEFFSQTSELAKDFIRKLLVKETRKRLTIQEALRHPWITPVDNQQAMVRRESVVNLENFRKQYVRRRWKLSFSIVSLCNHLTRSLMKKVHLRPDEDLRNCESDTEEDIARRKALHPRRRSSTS

Chain of Mitogen-activated protein kinase kinase kinase 10 (Homo sapiens) (Q02779 whole entry, looked up): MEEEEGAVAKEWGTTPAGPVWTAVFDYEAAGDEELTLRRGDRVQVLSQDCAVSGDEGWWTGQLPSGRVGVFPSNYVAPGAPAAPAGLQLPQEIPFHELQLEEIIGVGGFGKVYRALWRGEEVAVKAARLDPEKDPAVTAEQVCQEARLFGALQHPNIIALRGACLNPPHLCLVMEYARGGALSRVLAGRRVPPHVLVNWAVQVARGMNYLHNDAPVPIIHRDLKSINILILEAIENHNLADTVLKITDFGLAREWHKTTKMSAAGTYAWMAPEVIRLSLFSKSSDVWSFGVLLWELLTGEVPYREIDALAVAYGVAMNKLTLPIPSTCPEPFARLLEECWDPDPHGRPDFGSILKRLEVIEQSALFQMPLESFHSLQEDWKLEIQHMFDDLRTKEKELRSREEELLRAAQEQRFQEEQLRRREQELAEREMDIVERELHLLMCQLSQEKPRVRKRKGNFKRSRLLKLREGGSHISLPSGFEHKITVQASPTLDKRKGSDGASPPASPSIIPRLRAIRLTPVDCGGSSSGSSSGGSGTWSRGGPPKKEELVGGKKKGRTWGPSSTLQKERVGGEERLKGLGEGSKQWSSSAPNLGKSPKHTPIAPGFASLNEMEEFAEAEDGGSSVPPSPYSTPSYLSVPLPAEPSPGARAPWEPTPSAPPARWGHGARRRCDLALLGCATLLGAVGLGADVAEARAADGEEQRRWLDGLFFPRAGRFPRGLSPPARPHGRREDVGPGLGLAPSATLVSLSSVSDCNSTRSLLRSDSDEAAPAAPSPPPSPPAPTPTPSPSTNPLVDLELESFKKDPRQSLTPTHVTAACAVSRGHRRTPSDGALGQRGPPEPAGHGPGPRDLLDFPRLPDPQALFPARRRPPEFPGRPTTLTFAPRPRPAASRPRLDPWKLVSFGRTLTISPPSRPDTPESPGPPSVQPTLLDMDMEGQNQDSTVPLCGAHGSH
Chain of Cyclin-dependent kinase 14 (Homo sapiens) (O94921 whole entry, canonical isoform): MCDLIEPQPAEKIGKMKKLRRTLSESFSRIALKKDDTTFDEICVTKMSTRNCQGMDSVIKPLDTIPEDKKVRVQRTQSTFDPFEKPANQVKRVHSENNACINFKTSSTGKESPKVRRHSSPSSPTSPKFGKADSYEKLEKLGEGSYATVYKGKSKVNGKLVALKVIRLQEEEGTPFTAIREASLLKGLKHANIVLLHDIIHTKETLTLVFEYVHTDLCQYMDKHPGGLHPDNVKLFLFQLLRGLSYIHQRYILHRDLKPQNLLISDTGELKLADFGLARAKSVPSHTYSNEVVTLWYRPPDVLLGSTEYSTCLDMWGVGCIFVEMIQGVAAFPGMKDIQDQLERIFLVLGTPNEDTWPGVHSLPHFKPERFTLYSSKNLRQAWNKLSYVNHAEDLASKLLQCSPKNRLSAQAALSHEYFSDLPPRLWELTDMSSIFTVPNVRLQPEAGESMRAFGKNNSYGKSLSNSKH
Chain of Phosphatidylinositol 4,5-bisphosphate 3-kinase catalytic subunit alpha isoform (Homo sapiens) (P42336 whole entry, canonical isoform): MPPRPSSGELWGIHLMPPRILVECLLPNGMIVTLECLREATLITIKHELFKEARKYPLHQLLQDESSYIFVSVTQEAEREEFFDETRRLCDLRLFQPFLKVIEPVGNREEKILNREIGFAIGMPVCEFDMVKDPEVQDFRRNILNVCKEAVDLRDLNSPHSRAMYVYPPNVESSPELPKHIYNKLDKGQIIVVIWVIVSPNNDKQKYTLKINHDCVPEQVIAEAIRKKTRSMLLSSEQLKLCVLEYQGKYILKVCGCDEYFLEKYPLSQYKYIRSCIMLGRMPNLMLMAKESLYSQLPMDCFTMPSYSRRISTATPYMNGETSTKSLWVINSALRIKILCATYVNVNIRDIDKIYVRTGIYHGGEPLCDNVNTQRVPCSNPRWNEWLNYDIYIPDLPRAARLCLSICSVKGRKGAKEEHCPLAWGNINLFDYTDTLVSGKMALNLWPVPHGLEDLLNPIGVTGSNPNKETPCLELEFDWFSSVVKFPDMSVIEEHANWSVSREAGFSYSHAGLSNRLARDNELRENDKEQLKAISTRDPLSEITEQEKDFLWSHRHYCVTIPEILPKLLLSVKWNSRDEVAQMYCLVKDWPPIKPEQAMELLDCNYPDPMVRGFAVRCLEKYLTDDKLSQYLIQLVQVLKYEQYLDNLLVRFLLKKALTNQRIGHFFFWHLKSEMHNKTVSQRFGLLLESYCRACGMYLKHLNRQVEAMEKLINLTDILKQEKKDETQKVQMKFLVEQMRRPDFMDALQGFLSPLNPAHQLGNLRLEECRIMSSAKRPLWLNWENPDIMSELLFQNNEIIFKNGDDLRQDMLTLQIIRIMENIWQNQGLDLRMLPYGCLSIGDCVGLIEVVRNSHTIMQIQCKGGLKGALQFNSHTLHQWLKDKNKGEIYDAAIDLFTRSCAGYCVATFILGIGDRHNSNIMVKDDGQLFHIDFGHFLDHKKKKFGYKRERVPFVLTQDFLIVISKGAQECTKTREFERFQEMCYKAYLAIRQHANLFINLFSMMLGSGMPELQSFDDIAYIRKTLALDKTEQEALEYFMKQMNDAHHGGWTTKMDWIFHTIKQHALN
Chain of Serine/threonine-protein kinase 38 (Homo sapiens) (Q15208 2-465 limits assumed): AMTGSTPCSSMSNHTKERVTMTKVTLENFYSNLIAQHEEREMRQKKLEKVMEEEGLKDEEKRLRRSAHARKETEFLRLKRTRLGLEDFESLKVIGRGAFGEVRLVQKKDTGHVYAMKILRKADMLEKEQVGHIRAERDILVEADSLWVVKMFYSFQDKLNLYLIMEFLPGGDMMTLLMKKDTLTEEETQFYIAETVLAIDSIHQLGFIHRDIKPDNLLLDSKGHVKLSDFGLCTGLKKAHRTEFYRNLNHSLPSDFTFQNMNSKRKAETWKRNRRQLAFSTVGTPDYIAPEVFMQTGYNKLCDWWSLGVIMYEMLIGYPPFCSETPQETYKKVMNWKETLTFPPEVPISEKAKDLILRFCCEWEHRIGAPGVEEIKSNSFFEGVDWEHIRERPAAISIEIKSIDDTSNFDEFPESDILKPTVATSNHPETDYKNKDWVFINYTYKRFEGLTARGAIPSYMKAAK
Chain of Casein kinase I isoform gamma-2 (Homo sapiens) (P78368 whole entry, looked up, canonical isoform): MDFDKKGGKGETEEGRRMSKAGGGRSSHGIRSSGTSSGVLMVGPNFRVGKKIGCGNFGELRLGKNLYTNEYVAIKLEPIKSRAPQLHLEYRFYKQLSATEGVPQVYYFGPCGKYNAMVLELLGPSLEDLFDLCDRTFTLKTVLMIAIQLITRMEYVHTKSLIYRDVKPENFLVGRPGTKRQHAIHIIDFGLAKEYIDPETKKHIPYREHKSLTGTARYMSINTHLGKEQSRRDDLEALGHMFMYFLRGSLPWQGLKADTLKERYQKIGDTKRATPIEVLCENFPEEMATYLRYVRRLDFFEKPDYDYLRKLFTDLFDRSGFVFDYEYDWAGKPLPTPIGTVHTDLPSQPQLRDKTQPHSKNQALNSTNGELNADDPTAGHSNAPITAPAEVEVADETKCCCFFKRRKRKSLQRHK

Row | Structure (SMILES) | inhibition [1] [%] | inhibition [2] [%] | inhibition [3] [%] | inhibition [4] [%] | inhibition [5] [%] | inhibition [6] [%] | inhibition [7] [%] | inhibition [8] [%] | inhibition [9] [%]
1 | CN1CCN(c2ccc(-c3cnc4c(c3)N(Cc3cc(Cl)ccc3Cl)CCN4)cn2)CC1 | < 50 | < 50 | < 50 | < 50 | < 50 | < 50 | < 50 | < 50 | < 50
2 | CN1CCN(c2ccc(-c3cnc4c(c3)N(Cc3cc(Cl)ccc3C(F)(F)F)CCN4)cn2)CC1 | < 50 | < 50 | < 50 | < 50 | < 50 | < 50 | < 50 | < 50 | < 50
3 | CN1CCN(c2ccc(-c3cnc4c(c3)N(Cc3c(F)ccc(F)c3Cl)CCN4)cn2)CC1 | < 50 | < 50 | < 50 | < 50 | 67 | < 50 | < 50 | < 50 | < 50
4 | O=C(c1ccc(-c2cnc3c(c2)N(Cc2cc(Cl)ccc2C(F)(F)F)CCN3)cc1)N1CCC(N2CCCC2)CC1 | < 50 |  |  | < 50 |  | < 50 |  | < 50 | < 50
5 | COC1CCN(C(=O)c2ccc(-c3cnc4c(c3)N(Cc3cc(Cl)ccc3C(F)(F)F)CCN4)cc2)CC1 | < 50 |  |  | < 50 |  | < 50 |  | < 50 | < 50
6 | FC(F)(F)c1ccc(Cl)cc1CN1CCNc2ncc(-c3ccnc(N4CCNCC4)c3)cc21 | < 50 | < 50 | < 50 | < 50 | < 50 | < 50 | < 50 | < 50 | < 50
7 | CN1CCN(c2ccc(-c3cnc4c(c3)N(Cc3cc(F)ccc3F)CCN4)cn2)CC1 | < 50 | < 50 | < 50 | < 50 | 67 | < 50 | < 50 | < 50 | < 50
8 | O=C(c1ccc(-c2cnc3c(c2)N(Cc2cc(Cl)ccc2C(F)(F)F)CCN3)cc1)N1CCCCC1 | < 50 |  |  | < 50 |  | < 50 |  | < 50 | < 50
9 | CC(=O)N1CCN(c2cc(-c3cnc4c(c3)N(Cc3cc(Cl)ccc3C(F)(F)F)CCN4)ccn2)CC1 | < 50 | < 50 | < 50 | < 50 | < 50 | < 50 | < 50 | < 50 | < 50
10 | O=C(O)c1ccc(-c2cnc3c(c2)N(Cc2cc(Cl)ccc2C(F)(F)F)CCN3)cc1 | < 50 |  |  | < 50 |  | < 50 |  | < 50 | < 50
